From ChEMBL document CHEMBL2034932, “2-Anilino-4-(benzimidazol-2-yl)pyrimidines--a multikinase inhibitor scaffold with antiproliferative activity toward cancer cell lines” (Eur J Med Chem, 2012)
Where a name gives a salt, the structure may show the parent alone. Calls of active or inactive are those of the source. The calls are words filed in the database; no cut-off is given here.

Legend:
[1] = system: SW-620; experiment: Antiproliferative activity against human SW620 cells after 48 hrs by SRB assay; assay type: functional; conditions: SW-620, 48 h
Procedure, shortened: (§1)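 Run in the NCI screen of about 60 human tumour cell lines. Cells were exposed to compound for 48 h at five concentrations from 10^-8 to 10^-4 M, then fixed and stained for protein with sulforhodamine B. Absorbance was read at 515 nm. Percent growth was calculated from time-zero, untreated-control and treated readings, and replicate experiments were averaged.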

[2] = system: MDA-MB-435; experiment: Antiproliferative activity against human MDA-MB-435 cells after 48 hrs by SRB assay; assay type: functional; conditions: MDA-MB-435, 48 h; procedure, shortened: as §1
[3] = system: OVCAR-3; experiment: Antiproliferative activity against human OVCAR3 cells after 48 hrs by SRB assay; assay type: functional; conditions: OVCAR-3, 48 h; procedure, shortened: as §1
[4] = system: CAKI-1; experiment: Antiproliferative activity against human CAKI-1 cells after 48 hrs by SRB assay; assay type: functional; conditions: CAKI-1, 48 h; procedure, shortened: as §1
[5] = system: MCF7; experiment: Antiproliferative activity against human MCF7 cells after 48 hrs by SRB assay; assay type: functional; conditions: MCF7, 48 h; procedure, shortened: as §1
[6] = system: EKVX; experiment: Antiproliferative activity against human EKVX cells after 48 hrs by SRB assay; assay type: functional; procedure, shortened: as §1
[7] = system: HT-29; experiment: Antiproliferative activity against human HT-29 cells after 48 hrs by SRB assay; assay type: functional; conditions: HT-29, 48 h; procedure, shortened: as §1
[8] = system: SNB-19; experiment: Antiproliferative activity against human SNB19 cells after 48 hrs by SRB assay; assay type: functional; conditions: SNB-19, 48 h; procedure, shortened: as §1
[9] = system: UACC-257; experiment: Antiproliferative activity against human UACC257 cells after 48 hrs by SRB assay; assay type: functional; conditions: UACC-257, 48 h; procedure, shortened: as §1
[10] = system: TK-10; experiment: Antiproliferative activity against human TK10 cells after 48 hrs by SRB assay; assay type: functional; conditions: TK-10, 48 h; procedure, shortened: as §1
[11] = target: T1, RAC-alpha serine/threonine-protein kinase (Homo sapiens, UniProt P31749); experiment: Inhibition of recombinant AKT1 using GSK3 as substrate assessed as inhibition of [33P]Phosphate incorporation into substrate after 80 mins by scintillation counting
T1 sequence (P31749 whole entry): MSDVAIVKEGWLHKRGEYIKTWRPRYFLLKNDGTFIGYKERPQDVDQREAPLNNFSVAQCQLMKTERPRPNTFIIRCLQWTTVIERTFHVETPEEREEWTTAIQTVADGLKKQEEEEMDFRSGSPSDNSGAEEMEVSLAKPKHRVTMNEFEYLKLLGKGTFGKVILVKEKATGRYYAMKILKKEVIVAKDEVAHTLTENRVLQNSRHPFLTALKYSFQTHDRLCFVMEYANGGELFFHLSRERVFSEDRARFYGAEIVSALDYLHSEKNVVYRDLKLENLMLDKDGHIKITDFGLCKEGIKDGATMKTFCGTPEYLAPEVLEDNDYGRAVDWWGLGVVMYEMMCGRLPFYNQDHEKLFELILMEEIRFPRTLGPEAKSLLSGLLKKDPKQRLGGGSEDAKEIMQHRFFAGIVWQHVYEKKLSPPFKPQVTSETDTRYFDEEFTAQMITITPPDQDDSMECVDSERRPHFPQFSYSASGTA
Procedure, shortened: (§2)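 Recombinant AKT1 was assayed radiometrically with [33P]-ATP (about 5×10^5 cpm/well) and GSK3(14-27) substrate at 2000 ng/50 µL. Buffer was 60 mM HEPES-NaOH pH 7.5 with 3 mM MgCl2 and 3 mM MnCl2, and compound was added in 10% DMSO. After 80 min at 30 °C the reaction was stopped with 2% phosphoric acid, washed with 0.9% NaCl and 33P incorporation counted by scintillation.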

[12] = target: T2, Aurora kinase B (Homo sapiens, UniProt Q96GD4); experiment: Inhibition of recombinant Aurora B using tetra(LRRWSLG) as substrate assessed as inhibition of [33P]Phosphate incorporation into substrate after 80 mins by scintillation counting
T2 sequence (Q96GD4 whole entry): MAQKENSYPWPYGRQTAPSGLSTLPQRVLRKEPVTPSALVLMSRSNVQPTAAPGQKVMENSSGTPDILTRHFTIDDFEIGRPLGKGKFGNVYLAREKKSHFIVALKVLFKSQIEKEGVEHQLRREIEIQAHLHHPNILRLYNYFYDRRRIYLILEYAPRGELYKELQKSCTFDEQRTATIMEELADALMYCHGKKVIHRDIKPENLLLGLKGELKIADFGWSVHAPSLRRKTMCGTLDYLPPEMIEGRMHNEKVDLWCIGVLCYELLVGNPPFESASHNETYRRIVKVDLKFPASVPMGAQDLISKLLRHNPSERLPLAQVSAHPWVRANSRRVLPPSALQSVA

[13] = target: T3, Focal adhesion kinase 1 (Homo sapiens, UniProt Q05397); experiment: Inhibition of recombinant FAK using poly(Glu,Tyr)4 as substrate assessed as inhibition of [33P]Phosphate incorporation into substrate after 80 mins by scintillation counting
Target sequence in this assay (Q05397 whole entry): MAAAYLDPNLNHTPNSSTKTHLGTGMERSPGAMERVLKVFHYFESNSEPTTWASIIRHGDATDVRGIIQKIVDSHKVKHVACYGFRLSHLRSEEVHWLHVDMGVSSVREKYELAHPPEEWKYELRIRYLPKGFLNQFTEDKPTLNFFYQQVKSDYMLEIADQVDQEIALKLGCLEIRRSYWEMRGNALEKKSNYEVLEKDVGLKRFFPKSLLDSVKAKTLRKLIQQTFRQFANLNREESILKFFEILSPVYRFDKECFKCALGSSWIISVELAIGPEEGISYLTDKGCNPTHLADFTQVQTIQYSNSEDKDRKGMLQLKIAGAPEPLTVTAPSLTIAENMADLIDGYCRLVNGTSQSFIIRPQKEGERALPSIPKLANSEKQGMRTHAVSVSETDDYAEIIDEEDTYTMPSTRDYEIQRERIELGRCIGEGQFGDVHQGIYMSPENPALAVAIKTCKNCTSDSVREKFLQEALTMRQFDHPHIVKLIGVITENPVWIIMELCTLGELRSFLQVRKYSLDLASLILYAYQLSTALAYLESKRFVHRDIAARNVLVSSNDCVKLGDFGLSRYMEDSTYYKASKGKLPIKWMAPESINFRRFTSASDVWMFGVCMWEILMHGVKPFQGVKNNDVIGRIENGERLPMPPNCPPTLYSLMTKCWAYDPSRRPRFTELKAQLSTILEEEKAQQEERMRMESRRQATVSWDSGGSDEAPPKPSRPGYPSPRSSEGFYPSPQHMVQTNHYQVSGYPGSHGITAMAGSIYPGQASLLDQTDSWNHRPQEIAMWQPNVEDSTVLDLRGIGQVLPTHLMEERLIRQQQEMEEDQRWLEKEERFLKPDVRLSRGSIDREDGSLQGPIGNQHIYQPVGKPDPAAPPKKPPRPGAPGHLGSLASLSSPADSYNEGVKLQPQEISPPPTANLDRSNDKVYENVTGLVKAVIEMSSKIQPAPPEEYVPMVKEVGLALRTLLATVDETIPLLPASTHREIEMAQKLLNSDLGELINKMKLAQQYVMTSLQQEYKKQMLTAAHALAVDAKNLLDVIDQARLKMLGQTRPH

[14] = target: T4, Serine/threonine-protein kinase PLK1 (Homo sapiens, UniProt P53350); experiment: Inhibition of recombinant PLK1 using RBERCHKtide as substrate assessed as inhibition of [33P]Phosphate incorporation into substrate after 80 mins by scintillation counting
T4 sequence (P53350 whole entry): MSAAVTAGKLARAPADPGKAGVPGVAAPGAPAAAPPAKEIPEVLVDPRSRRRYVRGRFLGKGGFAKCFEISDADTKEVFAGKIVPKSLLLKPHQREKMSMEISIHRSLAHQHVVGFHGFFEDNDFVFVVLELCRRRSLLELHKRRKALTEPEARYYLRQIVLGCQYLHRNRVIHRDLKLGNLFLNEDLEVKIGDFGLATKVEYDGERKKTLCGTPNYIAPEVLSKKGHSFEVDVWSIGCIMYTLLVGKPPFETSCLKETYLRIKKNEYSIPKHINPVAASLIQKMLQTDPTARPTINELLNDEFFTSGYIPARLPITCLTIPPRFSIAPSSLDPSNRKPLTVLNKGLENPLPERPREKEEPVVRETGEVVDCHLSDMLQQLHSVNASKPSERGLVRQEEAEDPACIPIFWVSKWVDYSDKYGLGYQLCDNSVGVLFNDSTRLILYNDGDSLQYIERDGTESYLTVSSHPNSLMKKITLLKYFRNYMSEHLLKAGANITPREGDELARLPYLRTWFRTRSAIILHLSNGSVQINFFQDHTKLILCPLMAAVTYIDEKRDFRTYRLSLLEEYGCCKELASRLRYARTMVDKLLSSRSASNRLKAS
Procedure, shortened: (§3)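 PLK1 (recombinant) was phosphorylating RBER-CHKtide at 2000 ng/50 µL with [33P]-ATP (about 5×10^5 cpm/well). Buffer was 60 mM HEPES-NaOH pH 7.5 with 3 mM MgCl2 and 3 mM MnCl2. After 80 min at 30 °C, 2% phosphoric acid stopped the reaction and wells were washed with saline. Incorporated 33P was counted, with residual activity relative to enzyme-free and inhibitor-free controls.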

[15] = target: T5, Vascular endothelial growth factor receptor 2 (Homo sapiens, UniProt P35968); experiment: Inhibition of recombinant VEGFR2 using poly(Glu,Tyr)4 as substrate assessed as inhibition of [33P]Phosphate incorporation into substrate after 80 mins by scintillation counting
T5 sequence (P35968 whole entry): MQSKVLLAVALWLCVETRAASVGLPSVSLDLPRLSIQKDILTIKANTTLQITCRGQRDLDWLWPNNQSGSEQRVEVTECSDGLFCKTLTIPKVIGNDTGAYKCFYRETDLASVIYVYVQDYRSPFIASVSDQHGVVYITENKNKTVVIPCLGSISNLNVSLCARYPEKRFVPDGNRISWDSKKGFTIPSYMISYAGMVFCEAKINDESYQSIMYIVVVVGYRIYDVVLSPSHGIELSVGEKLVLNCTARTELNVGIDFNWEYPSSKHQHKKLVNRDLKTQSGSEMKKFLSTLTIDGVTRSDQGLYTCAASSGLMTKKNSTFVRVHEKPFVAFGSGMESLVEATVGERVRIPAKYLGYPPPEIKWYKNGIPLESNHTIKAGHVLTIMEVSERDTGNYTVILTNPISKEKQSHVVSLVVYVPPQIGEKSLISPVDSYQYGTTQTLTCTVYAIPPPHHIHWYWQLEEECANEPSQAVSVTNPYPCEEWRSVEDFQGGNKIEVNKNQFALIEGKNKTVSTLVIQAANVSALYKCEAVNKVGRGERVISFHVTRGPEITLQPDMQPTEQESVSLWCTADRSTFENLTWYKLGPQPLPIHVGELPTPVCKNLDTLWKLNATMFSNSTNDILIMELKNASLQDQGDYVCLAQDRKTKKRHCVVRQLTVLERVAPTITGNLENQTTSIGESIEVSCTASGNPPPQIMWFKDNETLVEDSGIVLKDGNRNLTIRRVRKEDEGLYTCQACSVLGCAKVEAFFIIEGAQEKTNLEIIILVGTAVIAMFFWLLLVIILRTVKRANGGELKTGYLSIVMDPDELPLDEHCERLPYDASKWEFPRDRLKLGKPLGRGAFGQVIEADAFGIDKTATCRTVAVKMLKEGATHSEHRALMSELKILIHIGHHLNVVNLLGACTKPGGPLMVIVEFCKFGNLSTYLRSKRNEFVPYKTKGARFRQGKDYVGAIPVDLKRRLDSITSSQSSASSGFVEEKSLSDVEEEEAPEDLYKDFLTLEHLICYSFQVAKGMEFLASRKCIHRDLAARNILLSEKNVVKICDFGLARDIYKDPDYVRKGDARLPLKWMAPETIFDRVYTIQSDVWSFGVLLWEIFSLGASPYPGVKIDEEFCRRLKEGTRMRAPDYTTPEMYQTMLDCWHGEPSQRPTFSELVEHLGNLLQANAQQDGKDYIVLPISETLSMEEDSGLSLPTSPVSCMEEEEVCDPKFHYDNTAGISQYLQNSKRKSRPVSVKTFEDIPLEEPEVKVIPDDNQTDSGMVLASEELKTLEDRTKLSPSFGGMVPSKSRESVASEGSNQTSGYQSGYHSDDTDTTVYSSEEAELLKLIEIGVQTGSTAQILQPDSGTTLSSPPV

[16] = target: T1, RAC-alpha serine/threonine-protein kinase; experiment: Inhibition of recombinant AKT1 using GSK3 as substrate assessed as inhibition of [33P]Phosphate incorporation into substrate at <10 uM after 80 mins by scintillation counting
Procedure, shortened: as §2, with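 “scintillation. Residual activity was set against no-enzyme and no-inhibitor controls.” for “scintillation.”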

[17] = target: T2, Aurora kinase B; experiment: Inhibition of recombinant Aurora B using tetra(LRRWSLG) as substrate assessed as inhibition of [33P]Phosphate incorporation into substrate at <10 uM after 80 mins by scintillation counting
Procedure, shortened: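 Recombinant Aurora B was assayed with [33P]-ATP (about 5×10^5 cpm/well) and tetra(LRRWSLG) substrate at 500 ng/50 µL. Buffer was 60 mM HEPES-NaOH pH 7.5 with 3 mM MgCl2 and 3 mM MnCl2. Incubation ran 80 min at 30 °C and was stopped with 2% phosphoric acid, then washed with saline. Bound 33P was counted by scintillation, with activity normalised to no-enzyme (0%) and no-inhibitor (100%) controls.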

[18] = target: T3, Focal adhesion kinase 1; experiment: Inhibition of recombinant FAK using poly(Glu,Tyr)4 as substrate assessed as inhibition of [33P]Phosphate incorporation into substrate at <10 uM after 80 mins by scintillation counting
Procedure, shortened: (§4)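 FAK and VEGF-R2 were each tested as recombinant kinase with poly(Glu,Tyr)4:1 substrate at 125 ng/50 µL and [33P]-ATP (about 5×10^5 cpm/well). Buffer was 60 mM HEPES-NaOH pH 7.5 with 3 mM MgCl2 and 3 mM MnCl2. Reactions ran 80 min at 30 °C and were quenched with 2% phosphoric acid and washed with 0.9% NaCl. Scintillation counts were normalised between no-enzyme and uninhibited controls.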

[19] = target: T5, Vascular endothelial growth factor receptor 2; experiment: Inhibition of recombinant VEGFR2 using poly(Glu,Tyr)4 as substrate assessed as inhibition of [33P]Phosphate incorporation into substrate at <10 uM after 80 mins by scintillation counting; procedure, shortened: as §4
[20] = target: T4, Serine/threonine-protein kinase PLK1; experiment: Inhibition of recombinant PLK1 using RBERCHKtide as substrate assessed as inhibition of [33P]Phosphate incorporation into substrate at <10 uM after 80 mins by scintillation counting; procedure, shortened: as §3
[21] = target: T6, NUAK family SNF1-like kinase 1 (Homo sapiens) (UniProt O60285); experiment: Inhibition of recombinant ARK5 at <10 uM by radiometric kinase assay
T6 sequence (whole entry): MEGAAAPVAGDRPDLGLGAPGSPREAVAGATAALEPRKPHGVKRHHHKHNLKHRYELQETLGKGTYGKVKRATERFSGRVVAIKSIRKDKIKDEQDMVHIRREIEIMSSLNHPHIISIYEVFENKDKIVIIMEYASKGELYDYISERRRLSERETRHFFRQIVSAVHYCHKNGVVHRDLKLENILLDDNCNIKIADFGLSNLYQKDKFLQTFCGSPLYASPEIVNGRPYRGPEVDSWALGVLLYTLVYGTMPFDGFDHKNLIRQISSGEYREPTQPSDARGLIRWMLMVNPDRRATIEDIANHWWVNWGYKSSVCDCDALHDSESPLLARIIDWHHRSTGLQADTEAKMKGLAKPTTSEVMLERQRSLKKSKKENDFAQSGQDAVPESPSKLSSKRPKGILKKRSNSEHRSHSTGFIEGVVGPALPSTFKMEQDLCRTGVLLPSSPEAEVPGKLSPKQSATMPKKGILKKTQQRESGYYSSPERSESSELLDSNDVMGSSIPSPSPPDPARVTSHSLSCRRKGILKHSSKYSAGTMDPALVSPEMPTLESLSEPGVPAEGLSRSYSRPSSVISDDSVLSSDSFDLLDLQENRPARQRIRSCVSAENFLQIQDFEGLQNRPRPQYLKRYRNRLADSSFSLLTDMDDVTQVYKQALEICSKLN
Procedure, shortened: (§5)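 Recombinant kinases were tested in a radiometric 33P-ATP assay in 60 mM HEPES-NaOH pH 7.5 with 3 mM MgCl2 and 3 mM MnCl2, with compound added in 10% DMSO. Incubation was 80 min at 30 °C, stopped with 2% phosphoric acid and washed. 33P incorporation was scintillation-counted, and activity was scaled between no-enzyme and no-inhibitor controls.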

[22] = target: Tyrosine-protein kinase receptor UFO (Homo sapiens) (UniProt P30530); experiment: Inhibition of recombinant AXL at <10 uM by radiometric kinase assay; procedure, shortened: as §5
[23] = target: Insulin-like growth factor 1 receptor (Homo sapiens) (UniProt P08069); experiment: Inhibition of recombinant IGF1R at <10 uM by radiometric kinase assay; procedure, shortened: as §5
[24] = target: Hepatocyte growth factor receptor (Homo sapiens) (UniProt P08581); experiment: Inhibition of recombinant MET at <10 uM by radiometric kinase assay; procedure, shortened: as §5
[25] = target: Serine/threonine-protein kinase N1 (Homo sapiens) (UniProt Q16512); experiment: Inhibition of recombinant PRK1 at <10 uM by radiometric kinase assay; procedure, shortened: as §5
[26] = target: Proto-oncogene tyrosine-protein kinase Src (Homo sapiens) (UniProt P12931); experiment: Inhibition of recombinant SRC at <10 uM by radiometric kinase assay; procedure, shortened: as §5
Proto-oncogene tyrosine-protein kinase Src (Homo sapiens), sequence (P12931 2-536 limits assumed): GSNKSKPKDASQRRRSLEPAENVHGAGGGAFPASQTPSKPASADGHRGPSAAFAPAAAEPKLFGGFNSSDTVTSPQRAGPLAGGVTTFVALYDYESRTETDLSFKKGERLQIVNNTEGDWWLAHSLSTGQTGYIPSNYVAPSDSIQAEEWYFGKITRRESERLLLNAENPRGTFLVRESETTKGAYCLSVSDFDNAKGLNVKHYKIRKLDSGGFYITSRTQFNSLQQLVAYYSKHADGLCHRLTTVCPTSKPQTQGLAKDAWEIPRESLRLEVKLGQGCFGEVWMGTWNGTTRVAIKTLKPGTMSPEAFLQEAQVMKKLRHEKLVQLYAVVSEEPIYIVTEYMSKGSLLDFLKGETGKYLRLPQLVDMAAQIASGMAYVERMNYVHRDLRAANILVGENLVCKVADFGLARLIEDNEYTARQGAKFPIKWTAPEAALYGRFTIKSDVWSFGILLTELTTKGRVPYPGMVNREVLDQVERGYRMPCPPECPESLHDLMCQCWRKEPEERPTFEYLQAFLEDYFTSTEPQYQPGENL

GI50 [1] [µM]	GI50 [2] [µM]	GI50 [3] [µM]	GI50 [5] [µM]	GI50 [7] [µM]	IC50 [11] [µM]	IC50 [12] [µM]	IC50 [13] [µM]	IC50 [14] [µM]	Compound	GI50 [4] [µM]	GI50 [6] [µM]	GI50 [8] [µM]	GI50 [9] [µM]	GI50 [10] [µM]	also measured
3.2	2	3.2	2.5	2.5					CNC(=O)c1cc(Oc2ccc(NC(=O)Nc3ccc(Cl)c(C(F)(F)F)c3)cc2)ccn1 [SORAFENIB TOSYLATE]	3.2	2.5	3.2	2	5	
0.44	0.2	0.55	0.79	3.4	> 100	3	0.64		COc1ccc(Nc2ncc3c(n2)-c2ccccc2NC(=O)C3)cc1O	0.15	4.1	21	19	4.1	
1.3	2	3.2	2	1.6					CCN(CC)CCNC(=O)c1c(C)[nH]c(/C=C2\C(=O)Nc3ccc(F)cc32)c1C [SUNITINIB]	0.63	7.9	10	4	6.3	
0.62	0.19	0.93	0.47	27	> 100	6		1.2	COc1ccc(Nc2nccc(-c3nc4ccccc4n3C)n2)cc1O	0.86	17	10	5.5	26	
					> 100	> 100	24	> 100	Cn1c(-c2ccnc(Nc3ccc(N4CCOCC4)cc3)n2)nc2ccccc21						IC50 [15]: 69 µM; inhibition [16]: inactive; inhibition [17]: inactive; inhibition [18]: inactive; inhibition [19]: inactive; inhibition [20]: inactive; inhibition [21]: inactive; inhibition [22]: inactive; inhibition [23]: inactive; inhibition [24]: inactive; inhibition [25]: inactive; inhibition [26]: inactive
